Assay results published in ChEMBL document CHEMBL1145938, “Synthesis and structure-activity relationship of aminobenzophenones. A novel class of p38 MAP kinase inhibitors with high antiinflammatory activity” (J Med Chem, 2003).

Columns and labels:
[1] = test system: Mus musculus; experiment: Inhibition of ear swelling induced by 12-O-tetradecanoylphorbol-13-acetate (TPA) in murine chronic irritative contact dermatitis model at 0.001 mg/ear (in vivo); format: functional
Procedure, shortened: (§1)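 Murine TPA-induced chronic irritative ear dermatitis, with compound given topically per ear. Ear swelling and ear weight were determined 5 h after the last application. Values are mean % inhibition ± SEM of three to five experiments.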

[2] = test system: Mus musculus; experiment: Inhibition of ear weight induced by 12-O-tetradecanoylphorbol-13-acetate (TPA) in murine chronic irritative contact dermatitis model at 0.001 mg/ear (in vivo); format: functional; procedure, shortened: as §1
[3] = biological target: T1, Myeloperoxidase (Mus musculus) (UniProt P11247); experiment: Inhibition of myeloperoxidase (MPO) activity induced by TPA in murine chronic irritative contact dermatitis model at 0.001 mg/ear (in vivo); format: organism-based
T1 sequence (whole entry): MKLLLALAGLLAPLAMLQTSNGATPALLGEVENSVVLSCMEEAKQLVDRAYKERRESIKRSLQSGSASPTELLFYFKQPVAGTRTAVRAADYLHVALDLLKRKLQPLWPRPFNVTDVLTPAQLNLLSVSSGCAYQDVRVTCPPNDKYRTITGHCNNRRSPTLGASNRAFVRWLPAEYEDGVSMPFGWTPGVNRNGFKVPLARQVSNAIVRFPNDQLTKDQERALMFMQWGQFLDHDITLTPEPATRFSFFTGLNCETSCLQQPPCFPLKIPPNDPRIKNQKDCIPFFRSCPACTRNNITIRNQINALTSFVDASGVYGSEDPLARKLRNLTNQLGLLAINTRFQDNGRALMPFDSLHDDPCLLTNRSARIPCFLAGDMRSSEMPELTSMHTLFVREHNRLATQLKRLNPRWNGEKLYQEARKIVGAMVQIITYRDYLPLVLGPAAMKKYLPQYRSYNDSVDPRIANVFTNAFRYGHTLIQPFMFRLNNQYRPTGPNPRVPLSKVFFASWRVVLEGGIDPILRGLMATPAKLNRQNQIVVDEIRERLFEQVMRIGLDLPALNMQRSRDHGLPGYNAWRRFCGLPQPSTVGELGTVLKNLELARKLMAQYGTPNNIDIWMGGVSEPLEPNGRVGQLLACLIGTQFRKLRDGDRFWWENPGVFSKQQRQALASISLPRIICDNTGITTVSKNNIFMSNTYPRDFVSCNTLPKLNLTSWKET

[4] = biological target: T2, MAP kinase p38 (Homo sapiens, UniProt O15264+Q15759+Q16539+P53778); experiment: In vitro inhibition of IL1-beta release from LPS stimulated human peripheral blood mononuclear cells.; format: functional
Procedure, shortened: (§2)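 Human PBMC from buffy coats (Lymphoprep), 5×10^5 cells/mL in RPMI1640 with 2% FCS, glutamine, penicillin/streptomycin; 30 min preincubation with compound, then LPS stimulation, 18 h at 37 °C, 5% CO2.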

[5] = biological target: T3, Mitogen-activated protein kinase 14 (Homo sapiens, UniProt Q16539); experiment: In vitro inhibitory activity determined against human mitogen-activated protein kinase p38 alpha
T3 sequence (Q16539 whole entry): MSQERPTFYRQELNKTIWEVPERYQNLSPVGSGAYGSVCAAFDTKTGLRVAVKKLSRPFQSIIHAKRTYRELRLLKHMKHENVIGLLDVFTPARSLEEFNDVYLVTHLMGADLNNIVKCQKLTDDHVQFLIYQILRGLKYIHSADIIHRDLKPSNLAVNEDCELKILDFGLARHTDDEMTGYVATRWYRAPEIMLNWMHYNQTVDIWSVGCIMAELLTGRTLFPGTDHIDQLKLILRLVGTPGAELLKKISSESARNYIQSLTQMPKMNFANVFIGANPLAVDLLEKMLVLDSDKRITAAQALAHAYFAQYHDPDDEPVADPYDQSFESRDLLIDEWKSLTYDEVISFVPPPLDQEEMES

[6] = biological target: T2, MAP kinase p38; experiment: In vitro inhibition of TNF-alpha release from LPS stimulated human peripheral blood mononuclear cells.; format: functional; procedure, shortened: as §2
[7] = test system: Mus musculus; experiment: Inhibition of ear weight induced by 12-O-tetradecanoylphorbol-13-acetate (TPA) in murine chronic irritative contact dermatitis model at 0.5 mg/ear (in vivo); format: functional; procedure, shortened: as §1
[8] = biological target: Mitogen-activated protein kinase 11 (Homo sapiens) (UniProt Q15759); experiment: Inhibition of Mitogen-activated protein kinase p38 beta at 1 uM
Mitogen-activated protein kinase 11 (Homo sapiens), sequence (Q15759 whole entry, canonical isoform): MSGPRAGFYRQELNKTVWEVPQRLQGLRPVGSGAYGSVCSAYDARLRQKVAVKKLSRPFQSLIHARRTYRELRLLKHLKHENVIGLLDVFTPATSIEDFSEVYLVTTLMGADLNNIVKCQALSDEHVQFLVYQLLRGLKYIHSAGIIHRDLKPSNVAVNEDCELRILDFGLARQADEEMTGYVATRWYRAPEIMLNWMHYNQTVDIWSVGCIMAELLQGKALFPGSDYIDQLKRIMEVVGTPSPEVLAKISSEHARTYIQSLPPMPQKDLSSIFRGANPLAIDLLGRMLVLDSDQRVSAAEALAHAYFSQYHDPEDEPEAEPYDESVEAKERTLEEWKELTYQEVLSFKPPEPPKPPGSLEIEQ
Procedure, shortened: (§3)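 FLAG-tagged p38 isoform cDNA (β2, γ or δ) transfected into COS-1 cells; kinase activity of the expressed isoform measured with compound at 1 μM.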

[9] = biological target: Mitogen-activated protein kinase; ERK1/ERK2 (Homo sapiens) (UniProt P27361+P28482); experiment: Inhibition of Mitogen-activated protein kinase 3/Mitogen-activated protein kinase 1 (ERK) at 10 uM; format: protein assay
Mitogen-activated protein kinase; ERK1/ERK2 (Homo sapiens), sequence (P27361 whole entry, looked up): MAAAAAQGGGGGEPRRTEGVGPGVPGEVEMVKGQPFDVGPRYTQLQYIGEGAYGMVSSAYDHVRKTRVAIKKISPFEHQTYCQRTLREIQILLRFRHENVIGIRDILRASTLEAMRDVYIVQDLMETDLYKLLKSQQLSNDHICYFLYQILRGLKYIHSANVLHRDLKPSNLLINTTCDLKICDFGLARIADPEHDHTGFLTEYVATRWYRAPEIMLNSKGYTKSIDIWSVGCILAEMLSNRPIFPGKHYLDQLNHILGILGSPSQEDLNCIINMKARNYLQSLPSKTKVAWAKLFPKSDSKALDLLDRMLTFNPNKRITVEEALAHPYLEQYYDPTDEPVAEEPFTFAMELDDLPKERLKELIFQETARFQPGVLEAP
Mitogen-activated protein kinase; ERK1/ERK2 (Homo sapiens), sequence (P28482 whole entry, looked up): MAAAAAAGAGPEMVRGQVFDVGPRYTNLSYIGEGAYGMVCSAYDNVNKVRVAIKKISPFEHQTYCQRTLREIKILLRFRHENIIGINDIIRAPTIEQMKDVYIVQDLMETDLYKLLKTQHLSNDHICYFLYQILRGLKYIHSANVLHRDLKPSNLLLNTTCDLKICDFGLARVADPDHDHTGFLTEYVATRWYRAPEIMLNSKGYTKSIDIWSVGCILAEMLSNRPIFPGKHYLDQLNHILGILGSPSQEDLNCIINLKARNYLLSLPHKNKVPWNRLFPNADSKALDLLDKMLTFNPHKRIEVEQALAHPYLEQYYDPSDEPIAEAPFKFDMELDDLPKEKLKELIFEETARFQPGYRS
Procedure, shortened: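 MCF-7 cells stimulated with EGF; ERK1/2 activity measured with a modified cell-signalling ERK1/2 kinase kit in presence of compound.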

[10] = biological target: T4, Mitogen-activated protein kinase 13 (Homo sapiens) (UniProt O15264); experiment: Inhibition of Mitogen-activated protein kinase p38 delta at 1 uM; procedure, shortened: as §3
T4 sequence (whole entry): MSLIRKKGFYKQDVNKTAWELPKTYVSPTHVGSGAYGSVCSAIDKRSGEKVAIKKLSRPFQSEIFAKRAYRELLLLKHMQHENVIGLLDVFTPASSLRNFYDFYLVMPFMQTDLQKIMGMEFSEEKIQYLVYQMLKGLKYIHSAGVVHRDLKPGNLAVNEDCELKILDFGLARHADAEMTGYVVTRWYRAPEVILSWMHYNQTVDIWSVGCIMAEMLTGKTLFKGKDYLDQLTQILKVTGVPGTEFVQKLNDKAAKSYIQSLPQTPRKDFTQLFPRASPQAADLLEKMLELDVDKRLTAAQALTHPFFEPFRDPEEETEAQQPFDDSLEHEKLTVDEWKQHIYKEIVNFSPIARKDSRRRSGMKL

[11] = biological target: T1, Myeloperoxidase (Mus musculus); experiment: Inhibition of myeloperoxidase (MPO) activity induced by TPA in murine chronic irritative contact dermatitis model at 0.5 mg/ear (in vivo); format: organism-based
[12] = species on record: Mus musculus; experiment: Inhibition of ear swelling in oxazolone-induced murine allergic contact dermatitis at 0.5 mg/ear at 24 hr; format: functional
Procedure, shortened: (§4)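 Groups of six female inbred BALB/cABOM mice (18–21 g) were sensitized with oxazolone on the clipped abdomen 7 days before right-ear challenge. Compound in acetone (20 μL) or vehicle was applied once, 30 min after challenge. Ear swelling (right minus left ear thickness) was read at 24, 48 and 72 h. Values are mean % inhibition ± SEM of four or five experiments.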

[13] = biological target: T1, Myeloperoxidase (Mus musculus); experiment: Inhibition of myeloperoxidase (MPO) activity induced by oxazolone in murine allergic contact dermatitis model at 0.5 mg/ear at 72 hr
[14] = test system: Mus musculus; experiment: Inhibition of ear swelling induced by 12-O-tetradecanoylphorbol-13-acetate (TPA) in murine chronic irritative contact dermatitis model at 0.5 mg/ear (in vivo); format: functional; procedure, shortened: as §1
[15] = biological target: T2, MAP kinase p38; experiment: In vitro inhibition of cytokine IL-8 release by human peripheral blood mononuclear cells
[16] = biological target: T2, MAP kinase p38; experiment: In vitro inhibition of cytokine IL-10 release by human […]; format: functional
Procedure, shortened: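 Buffy-coat PBMC at 5×10^5 cells/mL in RPMI1640 with 10% FCS, glutamine, antibiotics; 30 min compound preincubation, then phytohemagglutinin stimulation and 48 h incubation.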

[17] = biological target: T2, MAP kinase p38; experiment: In vitro inhibition of cytokine IL-6 release by human […]; format: functional
Procedure, shortened: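 PBMC isolated from buffy coats, 5×10^5 cells/mL in RPMI1640 plus 2% FCS, glutamine and antibiotics. Compound added 30 min before LPS; culture 6 h. Supernatant IL-6 or IL-8 quantified by ELISA kits.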

[18] = species on record: Mus musculus; experiment: Inhibition of ear swelling induced by oxazolone induced murine allergic contact dermatitis model at 0.5 mg/ear at 72 hr; format: functional; procedure, shortened: as §4
[19] = biological target: T3, Mitogen-activated protein kinase 14; experiment: Inhibition of Mitogen-activated protein kinase p38 alpha at 1 uM
Procedure, shortened: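 FLAG-tagged p38α cDNA was transfected into COS-1 cells. Kinase activity of the expressed isoform was measured with compound at 1 μM.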

[20] = biological target: T5, Mitogen-activated protein kinase 12 (Homo sapiens) (UniProt P53778); experiment: Inhibition of Mitogen-activated protein kinase p38 gamma at 1 uM; procedure, shortened: as §3
T5 sequence (whole entry): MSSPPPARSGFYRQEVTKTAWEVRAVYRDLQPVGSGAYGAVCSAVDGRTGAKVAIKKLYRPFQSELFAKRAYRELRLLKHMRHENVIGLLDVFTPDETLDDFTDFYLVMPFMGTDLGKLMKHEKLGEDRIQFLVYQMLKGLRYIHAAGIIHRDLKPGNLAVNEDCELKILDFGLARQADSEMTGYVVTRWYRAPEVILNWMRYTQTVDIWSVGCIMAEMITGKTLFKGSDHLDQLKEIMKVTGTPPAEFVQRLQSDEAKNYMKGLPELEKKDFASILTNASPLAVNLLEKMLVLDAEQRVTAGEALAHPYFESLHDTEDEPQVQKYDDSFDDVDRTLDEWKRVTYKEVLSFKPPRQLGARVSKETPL

[21] = biological target: Mitogen-activated protein kinase 8 (Homo sapiens) (UniProt P45983); experiment: Inhibition of c-Jun N-terminal kinase 1 at 10 uM
Mitogen-activated protein kinase 8 (Homo sapiens), sequence (P45983 whole entry): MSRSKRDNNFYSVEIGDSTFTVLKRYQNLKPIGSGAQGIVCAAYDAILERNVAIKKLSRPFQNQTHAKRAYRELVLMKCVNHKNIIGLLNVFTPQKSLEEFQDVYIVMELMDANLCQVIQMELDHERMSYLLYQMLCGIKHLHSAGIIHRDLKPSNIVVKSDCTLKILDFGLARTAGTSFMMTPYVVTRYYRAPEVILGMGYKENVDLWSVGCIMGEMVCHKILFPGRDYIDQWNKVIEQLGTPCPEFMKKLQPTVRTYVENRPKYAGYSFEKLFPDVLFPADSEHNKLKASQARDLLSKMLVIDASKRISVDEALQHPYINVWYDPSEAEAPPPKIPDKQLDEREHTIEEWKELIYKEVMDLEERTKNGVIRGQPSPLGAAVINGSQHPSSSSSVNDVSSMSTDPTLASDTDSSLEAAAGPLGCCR
Procedure, shortened: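 JNK1 activity from UV-stimulated MCF-7 cells, measured with a JNK1 kinase kit in presence of compound.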

[22] = species on record: Homo sapiens; experiment: In vitro inhibition of cytokine IL-12 release by human […]; format: functional
Procedure, shortened: (§5)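 Human PBMC were isolated from buffy coats and diluted 1:1 in saline. Cells were held at 5×10^5 cells/mL in RPMI1640 with 2 mM glutamine and penicillin/streptomycin, then preincubated 30 min with compound. IL-12: 2% FCS, IFN-γ 95 ng/mL for 18 h, then LPS for 24 h. IL-2 and IFN-γ: 10% FCS, phytohemagglutinin for 48 h. Supernatant cytokine measured by sandwich ELISA.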

[23] = species on record: Homo sapiens; experiment: In vitro inhibition of cytokine IL-2 release by human […]; format: functional; procedure, shortened: as §5
[24] = test system: Mus musculus; experiment: Inhibition of ear swelling induced by oxazolone in murine allergic contact dermatitis model at 0.5 mg/ear at 48 hr (in vivo)
[25] = species on record: Homo sapiens; experiment: In vitro inhibition of gamma-interferon release by human […]; format: functional; procedure, shortened: as §5

Row | SMILES | IC50 [4] | IC50 [5] | IC50 [6] | further results
1 | CCCCC(=O)O[C@]1(C(=O)CO)[C@@H](C)C[C@H]2[C@@H]3CCC4=CC(=O)C=C[C@]4(C)[C@@]3(F)[C@@H](O)C[C@@]21C [BETAMETHASONE VALERATE] |  |  |  | Inhibition [1]: 41%; Inhibition [2]: 38%; inhibition [3]: 67%
2 | Cc1cccc(C(=O)c2ccc(Nc3ccccc3N)cc2)c1 | 580 nM | 574 nM | 467 nM | 
3 | Cc1ccccc1C(=O)c1ccc(Nc2ccccc2N)cc1C | 22 nM | 13 nM | 8 nM | 
4 | Nc1ccccc1Nc1ccc(C(=O)c2ccccc2)c(Cl)c1 | 437 nM | 139 nM | 214 nM | 
5 | Cc1cc(F)ccc1Nc1ccc(C(=O)c2ccccc2C)c(Cl)c1 | 17 nM | 4 nM | 4 nM | Inhibition [7]: 26%; inhibition [8]: 92%; inhibition [9]: 0%; inhibition [10]: 4%; inhibition [11]: 60%; Inhibition [12]: 40%; inhibition [13]: 57%; Inhibition [14]: 26%; IC50 [15]: 79 nM; IC50 [16]: 51 nM; IC50 [17]: 35 nM; Inhibition [18]: 54%; inhibition [19]: 88%; inhibition [20]: 5%; inhibition [21]: 0%; IC50 [22]: > 1000 nM; IC50 [23]: > 1000 nM; Inhibition [24]: 46%; IC50 [25]: > 1000 nM
6 | Cc1ccccc1C(=O)c1ccc(Nc2ccccc2N)cc1 | 67 nM | 29 nM | 47 nM | 
7 | C=C(c1ccccc1C)c1ccc(Nc2ccccc2N)cc1Cl | > 5000 nM | 1550 nM | > 10000 nM | 
8 | Cc1ccccc1C(=O)c1ccc(Nc2ccccc2[N+](=O)[O-])cc1Cl | 427 nM | 437 nM | 382 nM | 
9 | CC(=O)Nc1ccccc1Nc1ccc(C(=O)c2ccccc2C)c(Cl)c1 | 21 nM | 63 nM | 10 nM | 
10 | CCOC(=O)Nc1ccccc1Nc1ccc(C(=O)c2ccccc2C)c(Cl)c1 | 16 nM | 42 nM | 6 nM | 
11 | Cc1cc(C(=O)c2ccccc2C)ccc1Nc1ccccc1N | 343 nM | 143 nM | 127 nM | 
12 | COc1ccccc1C(=O)c1ccc(Nc2ccccc2N)cc1Cl | 28 nM | 5 nM | 20 nM | 
13 | Cc1ccccc1C(=O)c1ccc(Nc2ccccc2)cc1Cl | 119 nM | 7 nM | 24 nM | 
14 | Cc1ccccc1C(=O)c1ccc(N(C)c2ccccc2N)cc1Cl | 70 nM | 101 nM | 44 nM | 
15 | Nc1ccccc1Nc1ccc(C(=O)c2ccccc2-c2ccccc2)cc1 | 483 nM | 811 nM | 444 nM | 
16 | Cc1ccccc1Cc1ccc(Nc2ccc(F)cc2N)cc1Cl | > 10000 nM | > 100000 nM | > 10000 nM | 
17 | Nc1ccccc1Nc1ccc(C(=O)c2ccccc2)cc1 | 226 nM | 145 nM | 159 nM | 
18 | CCNC(=O)Nc1ccccc1Nc1ccc(C(=O)c2ccccc2C)c(Cl)c1 | 9 nM | 21 nM | 3 nM | 
19 | Cc1ccccc1Nc1ccc(C(=O)c2ccccc2C)c(Cl)c1 | 26 nM | 12 nM | 14 nM | 
20 | Nc1ccccc1Nc1ccc(C(=O)c2ccccc2Br)cc1 | 45 nM | 54 nM | 34 nM | 
21 | Fc1ccc(-c2ncn(C3CCNCC3)c2-c2ccncc2)cc1 [VK-19911] |  |  |  | inhibition [8]: 59%; inhibition [9]: 0%; inhibition [10]: 8%; inhibition [19]: 73%; inhibition [20]: 0%; inhibition [21]: 9%; IC50 [22]: > 1000 nM; IC50 [23]: > 1000 nM; IC50 [25]: > 1000 nM
22 | O=C(c1ccccc1)c1ccc(Nc2ccccc2)cc1 | 175 nM | 193 nM | 1349 nM | 
